Measured values from ChEMBL document CHEMBL4825680, “Structure-based discovery of potent and selective small-molecule inhibitors targeting signal transducer and activator of transcription 3 (STAT3)” (Eur J Med Chem, 2021).
Active and inactive are the calls of the source. No cut-off for these calls is given here.

Columns and labels:
[1] = Induction of apoptosis in human MDA231-LM2-4175 cells assessed as viable cells at 1 uM after 48 hrs by Annexin-V-FITC/propidium iodide staining based flow cytometric analysis (reference value: 94.4%); assay type: functional; details: read-out: Activity
[2] = Antitumor activity against human MDA231-LM2-4175 cells xenografted in mouse assessed as tumor growth inhibition at 15 mg/kg, iv administered once daily for 20 days; assay type: functional; details: MDA231-LM2-4175, iv, 480 h, time 20 day, read-out: TGI
H9c2 = assay: Antiproliferative activity against rat H9C2 cells assessed as reduction in cell viability after 72 hrs by CCK8 assay; assay type: cell-based; details: H9c2, 72 h
Summary of the method: (§1)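 Cells seeded at 1000–8000 per well were grown overnight, then exposed to 0.1–100 μM compound or 0.1% DMSO vehicle for 72 h. CCK-8 was added for 0.5–4 h at 37 °C and absorbance read at 480 nm. Viability = (OD compound − blank)/(OD vehicle − blank) × 100, with medium as blank. IC50 fitted from three independent experiments.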

[3] = target: T1, Signal transducer and activator of transcription 3 (Homo sapiens, UniProt P40763); assay: Inhibition of STAT3 phosphorylation at Tyr705 residue in human HCC70 cells after 3 hrs by Western blotting analysis; assay type: cell-based; details: dose 0.3-3 µM
[4] = Metabolic stability in human liver microsomes assessed as half life at 0.1 uM preincubated for 10 mins followed by NADPH addition and measured upto 60 mins by LC-MS/MS analysis; assay type: ADME, Microsome; details: time <=70 min
Summary of the method: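 Microsomes at 0.33 mg/mL in 0.1 M Tris pH 7.4 with 5 mM MgCl2; compound final 0.1 μM (0.01% DMSO, 0.005% BSA). Preincubated 10 min at 37 °C, then started with 1 mM NADPH. Sampled at 0, 7, 17, 30 and 60 min and quenched with cold methanol. Centrifuged, then analysed by LC-MS/MS.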

[5] = Tmax in Sprague-Dawley rat at 10 mg/kg, po measured up to 24 hrs by LC-MS/MS analysis; assay type: ADME, organism-based; details: in vivo
Summary of the method: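 Male SD rats dosed orally at 10 mg/kg in DMSO/0.5% HPMC (5/95, v/v). Blood drawn at 0.25, 0.5, 1, 2, 4, 8 and 24 h for plasma. Plasma analysed by LC-MS/MS on a UPLC BEH phenyl column with 0.1% formic acid water/acetonitrile.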

MDA-MB-231 [6] = assay: Effect on total STAT1 level in human MDA-MB-231 cells at 0.3 to 3 uM after 3 hrs by Western blotting analysis; assay type: functional, cell-based; details: dose 0.3-3 µM
Summary of the method: (§2)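 Breast cancer cells were treated with vehicle (0.1% DMSO) or compound, then lysed in RIPA with PMSF and phosphatase inhibitors. 20–50 μg protein was run on 8 or 12% SDS-PAGE, blotted to PVDF, blocked in 5% BSA, probed with primary antibodies overnight at 4 °C, then HRP secondaries, with ECL detection.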

MDA231-LM2-4175 [7] = assay: Induction of apoptosis in human MDA231-LM2-4175 cells assessed as increase in caspase-7 cleavage at 1 uM after 48 hrs by Western blot analysis; assay type: functional, cell-based
Summary of the method: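 Breast cancer cells given vehicle (0.1% DMSO) or compound, then lysed in RIPA buffer with PMSF and phosphatase inhibitors. BCA-quantified lysate (20–50 µg) run on 8 or 12% SDS-PAGE and transferred to PVDF. Blocked in 5% BSA, probed overnight at 4 °C for PARP and cleaved caspase-7, HRP secondary, ECL detection. β-actin as loading control.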

HCC70 = assay: Effect on total STAT1 level in human HCC70 cells at 0.3 to 3 uM after 3 hrs by Western blotting analysis; assay type: functional, cell-based; details: dose 0.3-3 µM; summary of the method: as §2
[8] = target: T1, Signal transducer and activator of transcription 3; assay: Inhibition of HA-tagged STAT3 dimerization (unknown origin) expressed in HEK293T cells preincubated for 3 hrs followed by IL-3 stimulation by immunoprecipitation analysis; assay type: cell-based; details: dose 1-3 µM
MDA-MB-468 [9] = assay: Antiproliferative activity against human MDA-MB-468 cells assessed as reduction in cell viability after 72 hrs by CCK8 assay; assay type: functional, cell-based; details: MDA-MB-468, 72 h; summary of the method: as §1
[10] = Antitumor activity against human MDA231-LM2-4175 cells xenografted in mouse assessed as tumor growth inhibition at 5 mg/kg, iv administered once daily for 20 days; assay type: functional; details: MDA231-LM2-4175, iv, 480 h, time 20 day, read-out: TGI
MDA-MB-231 [11] = assay: Induction of apoptosis in human MDA-MB-231 cells assessed as necrotic cells at 1 uM after 48 hrs by Annexin-V-FITC/propidium iodide staining based flow cytometric analysis (Rvb =0.543%); assay type: functional
Breast cancer cell line = assay: Antitumor activity against patient-derived breast cancer cells xenografted in NOD/SCID mouse assessed as reduction in Bcl-xL expression at 5 to 15 mg/kg, iv administered once daily for 20 days by Western blotting analysis; assay type: functional, organism-based; details: Homo sapiens, dose 5-15 mg/kg, time 20.0 day
MDA231-LM2-4175 [12] = assay: Antitumor activity against iv dosed human MDA231-LM2-4175 cells xenografted in mouse assessed as tumor growth inhibition administered once daily for 20 days; assay type: functional, organism-based; details: dose 5-15 mg/kg, time 20.0 day
MDA-MB-231 [13] = assay: Inhibition of colony formation in human MDA-MB-231 cells at 0.3 uM after 10 to 15 days by crystal violet staining based assay; assay type: functional, cell-based; details: time 10-15 day
Summary of the method: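 Cells seeded at 0.5×10^3–1×10^3 per well; compound added the next day. Medium and compound renewed every 2–3 days. After about 10–15 days, colonies fixed with 4% paraformaldehyde, stained with crystal violet, scanned and quantified by image analysis. Triplicate.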

[14] = Toxicity in NOD/SCID mouse xenografted with patient-derived breast cancer cells assessed as morphological change in kidney at 5 to 15 mg/kg, […] once daily for 20 days by HE staining based assay; assay type: organism-based; details: in vivo, iv, dose 5-15 mg/kg, time 20 day
Summary of the method: (§3)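 Female NOD-SCID mice implanted subcutaneously in the flank with about 2 mm³ TNBC PDX fragments. At about 100 mm³ tumour volume, randomised n=6/group: vehicle (PBS with 15% Cremophor EL), 5 or 15 mg/kg intraperitoneally daily. Killed at day 20; heart, liver, spleen, lung and kidney collected for morphological examination.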

[15] = Toxicity in mouse xenografted with human MDA-MB-231-4175 cells assessed as morphological change in heart at 5 to 15 mg/kg, […] once daily for 20 days by HE staining based assay; assay type: organism-based; details: in vivo, iv, 480 h, dose 5-15 mg/kg, time 20 day
Summary of the method: as §3, with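 “aged 4–5 weeks, given 2×10^6–3×10^6 MDA-MB-231-4175 cells” for “implanted”, “flank.” for “flank with about 2 mm³ TNBC PDX fragments.”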

MDA-MB-468 [16] = assay: Induction of apoptosis in human MDA-MB-468 cells assessed as late apoptotic cells at 3 uM after 48 hrs by Annexin-V-FITC/propidium iodide staining based flow cytometric analysis (reference value: 1.25%); assay type: functional
[17] = Toxicity in NOD/SCID mouse xenografted with patient-derived breast cancer cells assessed as morphological change in spleen at 5 to 15 mg/kg, […] once daily for 20 days by HE staining based assay; assay type: organism-based; details: in vivo, iv, 480 h, dose 5-15 mg/kg, time 20 day; summary of the method: as §3

T1 sequence (P40763 whole entry): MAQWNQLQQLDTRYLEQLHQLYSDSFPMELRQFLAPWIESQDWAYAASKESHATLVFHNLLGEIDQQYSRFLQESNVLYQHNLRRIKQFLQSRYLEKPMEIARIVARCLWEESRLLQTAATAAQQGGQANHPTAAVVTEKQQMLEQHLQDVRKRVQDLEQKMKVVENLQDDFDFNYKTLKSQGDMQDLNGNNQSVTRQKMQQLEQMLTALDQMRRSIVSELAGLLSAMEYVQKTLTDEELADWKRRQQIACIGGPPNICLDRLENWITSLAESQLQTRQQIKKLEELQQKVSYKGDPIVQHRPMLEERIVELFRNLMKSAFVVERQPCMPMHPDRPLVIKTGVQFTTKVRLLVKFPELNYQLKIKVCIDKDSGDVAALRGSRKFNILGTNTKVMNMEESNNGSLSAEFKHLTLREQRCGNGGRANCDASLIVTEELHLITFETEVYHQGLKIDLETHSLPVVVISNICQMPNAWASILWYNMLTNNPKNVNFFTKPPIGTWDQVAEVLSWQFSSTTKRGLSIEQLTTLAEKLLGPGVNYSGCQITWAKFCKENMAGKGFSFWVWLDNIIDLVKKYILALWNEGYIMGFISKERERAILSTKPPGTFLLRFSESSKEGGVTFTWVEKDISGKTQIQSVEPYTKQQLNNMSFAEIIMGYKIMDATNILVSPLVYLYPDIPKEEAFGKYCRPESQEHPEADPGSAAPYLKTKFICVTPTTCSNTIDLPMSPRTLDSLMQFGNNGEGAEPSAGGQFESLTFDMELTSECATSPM

## O=C(Cc1c(-c2ccccc2)nc2ccccn12)Nc1ccc2c(c1)S(=O)(=O)C=C2
[1]
  viability at 1 µM: 88.7%
[2]
  inhibition in vivo at 15 mg/kg: 40.2%
H9c2
  IC50: 6.79 µM
[3]
  inhibition: Dose-Dependent Effect
[4]
  half-life at 0.1 µM: 0.403 h
[5]
  Tmax: 1.67 h
MDA-MB-231 [6]
  Activity: inactive
MDA231-LM2-4175 [7]
  Activity: Active
HCC70
  Activity: inactive
[8]
  inhibition: Dose-Dependent Effect
MDA-MB-468 [9]
  IC50: 2.5 µM
[10]
  inhibition in vivo at 5 mg/kg: 20.1%
MDA-MB-231 [11]
  Activity: 1.57%
Breast cancer cell line
  Activity: Active
MDA231-LM2-4175 [12]
  Activity: Dose-Dependent Effect
MDA-MB-231 [13]
  inhibition: Active
[14]
  Activity: Non-Toxic
[15]
  Activity: Non-Toxic
MDA-MB-468 [16]
  Activity: 27.8%
[17]
  Activity: Non-Toxic
